Results reported in ChEMBL document CHEMBL5137048, “Design and synthesis of water-soluble prodrugs of rifabutin for intraveneous administration” (Eur J Med Chem, 2022).
Converted amounts (≈) assume the structure as drawn.

Assays:
[1] = test system: Acinetobacter baumannii; experiment: Antibacterial activity against Acinetobacter baumannii HUMC1 assessed as inhibition of bacterial growth incubated for 20 hrs by microdilution assay; type: functional
Procedure, shortened: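 Broth microdilution per CLSI against XDR A. baumannii HUMC1. Inoculum 5×10^5 CFU/mL in RPMI + 10% FCS, or in CAMHB + 50% human serum. Compounds tested as 2-fold dilutions from 32 µg/mL final. Plates incubated without shaking at 35 °C for 20 h. MIC read visually as the lowest concentration with no visible growth. Three independent replicates.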

[2] = Stability in human plasma assessed as compound remaining at 6 hrs by HPLC-MS analysis; type: ADME, cell-free; conditions: read-out: Stability
[3] = test system: Acinetobacter baumannii; experiment: Antibacterial activity against Acinetobacter baumannii assessed as reduction in bacterial growth in CAMHB preincubated 6 hrs followed by human serum addition and measured after 20 hrs by microdilution assay; type: functional
[4] = Cmax in CD-1 mouse at 7 mg/kg, iv measured at 5 to 24 hrs by LC-MS/MS analysis; type: ADME, organism-based; set-up: dose 7 mg/kg, route iv; conditions: in vivo
Procedure, shortened: (§1)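 Female CD-1 (RjOrl:SWISS) mice, 8 weeks old at delivery, 9 per compound, given a single IV bolus into a lateral tail vein at 5 mL/kg. Basic compounds were dosed in 0.9% NaCl with 26 mM HCl, with 10% DMSO added for the parent drug; the phosphate prodrug was dosed in PBS pH 7.4. Retrobulbar blood was taken at 5, 15, 30 min and 1, 2, 4, 8, 12, 24 h. Plasma rifabutin was quantified by LC-MS/MS against a calibration curve, with griseofulvin as internal standard.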

[5] = Elimination half life in CD-1 mouse at 7 mg/kg, iv measured at 5 to 24 hrs by LC-MS/MS analysis; type: ADME, organism-based; conditions: in vivo, time lower 5 hrs, read-out: LambdaZ (converted); procedure, shortened: as §1
[6] = Water solubility of compound in PBS buffer at pH 7.4 by UPLC-MS analysis; type: physicochemical
Procedure, shortened: (§2)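 Compounds were suspended at a nominal 10 or 50 mg/mL in PBS pH 7.4 or 26 mM HCl, vortexed, and mixed at 35 rpm for 24 h at RT. The mixture was centrifuged, the supernatant filtered and diluted 2000-fold in CH3CN, and analysed by UPLC-MS/MS (MRM). Solubility = AUC(buffer)/AUC(DMSO) × theoretical concentration.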

[7] = Plasma concentration in CD-1 mouse at 7 mg/kg, iv measured after 24 hrs by LC-MS/MS analysis; type: ADME, organism-based; conditions: in vivo; procedure, shortened: as §1
[8] = Tmax in CD-1 mouse at 7 mg/kg, iv measured at 5 to 24 hrs by LC-MS/MS analysis; type: ADME, organism-based; conditions: in vivo, time lower 5 hrs; procedure, shortened: as §1
[9] = test system: Staphylococcus aureus; experiment: Antibacterial activity against Staphylococcus aureus assessed as reduction in bacterial growth in CAMHB preincubated 6 hrs followed by human serum addition and measured after 20 hrs by microdilution assay; type: functional; conditions: time 26 hrs
Procedure, shortened: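 S. aureus USA300 UAMS-1625 in CAMHB. Drug at 10-fold the 32 µg/mL top concentration was first preincubated in 100% human serum for 6 h, then serially diluted 2-fold and bacteria added (5×10^5 CFU/mL inoculum). Plates held static at 35 °C for 20 h. MIC read visually. Three independent replicates.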

[10] = Chemical stability of compound by UPLC-MS/MS analysis; conditions: pH 7.4
[11] = test system: Staphylococcus aureus; experiment: Antibacterial activity against Staphylococcus aureus assessed assessed as reduction in bacterial growth in CAMHB in absence of human serum measured after 20 hrs by microdilution assay; type: functional
Procedure, shortened: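 S. aureus USA300 UAMS-1625 in CAMHB without serum. CLSI broth microdilution, inoculum 5×10^5 CFU/mL, 2-fold dilutions from 32 µg/mL final. Plates held static at 35 °C for 20 h. MIC was the lowest concentration with no visible growth. Three independent replicates.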

[12] = AUC (0 to infinity) in CD-1 mouse at 7 mg/kg, iv measured at 5 to 24 hrs by LC-MS/MS analysis; type: ADME, organism-based; set-up: dose 7 mg/kg, route iv; conditions: in vivo; procedure, shortened: as §1
[13] = Plasma concentration in CD-1 mouse at 6.5 mg/kg, iv measured after 24 hrs by LC-MS/MS analysis; type: ADME, organism-based; conditions: in vivo; procedure, shortened: as §1
[14] = Cmax in CD-1 mouse at 6.5 mg/kg, iv measured at 5 to 24 hrs by LC-MS/MS analysis; type: ADME, organism-based; set-up: time lower 5 hrs, dose 6.5 mg/kg, route iv; conditions: in vivo; procedure, shortened: as §1
[15] = Water solubility of compound in HCL by UPLC-MS analysis; type: physicochemical; procedure, shortened: as §2
[16] = Elimination half life in CD-1 mouse at 6.5 mg/kg, iv measured at 5 to 24 hrs by LC-MS/MS analysis; type: ADME, organism-based; conditions: in vivo, time lower 5 hrs, read-out: LambdaZ (converted); procedure, shortened: as §1
[17] = Tmax in CD-1 mouse at 6.5 mg/kg, iv measured at 5 to 24 hrs by LC-MS/MS analysis; type: ADME, organism-based; conditions: in vivo, time lower 5 hrs; procedure, shortened: as §1
[18] = AUC (0 to infinity) in CD-1 mouse at 6.5 mg/kg, iv measured at 5 to 24 hrs by LC-MS/MS analysis; type: ADME, organism-based; set-up: dose 6.5 mg/kg, route iv; conditions: in vivo; procedure, shortened: as §1
[19] = Cmax in CD-1 mouse at 5 mg/kg, iv measured at 5 to 24 hrs by LC-MS/MS analysis; type: ADME, organism-based; set-up: dose 5 mg/kg, route iv; conditions: in vivo; procedure, shortened: as §1
[20] = AUC (0 to infinity) in CD-1 mouse at 5 mg/kg, iv measured at 5 to 24 hrs by LC-MS/MS analysis; type: ADME, organism-based; set-up: dose 5 mg/kg, route iv; conditions: in vivo; procedure, shortened: as §1
[21] = Elimination half life in CD-1 mouse at 5 mg/kg, iv measured at 5 to 24 hrs by LC-MS/MS analysis; type: ADME, organism-based; conditions: in vivo, time lower 5 hrs, read-out: LambdaZ (converted); procedure, shortened: as §1

Row | Structure (SMILES) | MIC [1] [µg/mL] | remaining at 6 h [2] [%] | MIC [3] [µg/mL] | solubility [6] [mg/mL] | MIC [9] [µg/mL] | Stability [10] [%] | MIC [11] [µg/mL] | solubility [15] [mg/mL] | other results
1 | COCCC(=O)O[C@@H]1[C@@H](C)[C@@H](O)[C@@H](C)[C@H](OC(C)=O)[C@H](C)[C@@H](OC)/C=C/O[C@@]2(C)Oc3c(C)c(O)c4c(c3C2=O)C2NC3(CCN(CC(C)C)CC3)NC2=C(NC(=O)/C(C)=C\C=C\[C@@H]1C)C4=O (stereo partly specified) | > 32 | 99 | – | – | – | – | – | – | –
2 | CO[C@H]1/C=C/O[C@@]2(C)Oc3c(C)c(O)c4c(c3C2=O)C2NC3(CCN(CC(C)C)CC3)NC2=C(NC(=O)/C(C)=C\C=C\[C@H](C)[C@H](OC(=O)CN(C)C(=O)CNC(=O)OCc2ccc(OP(=O)(O)O)cc2)[C@@H](C)[C@@H](O)[C@@H](C)[C@H](OC(C)=O)[C@@H]1C)C4=O (stereo partly specified) | – | – | 0.001 (≈ 0.000828 µM) | 4.5 (≈ 3730 µM) | 0.06 (≈ 0.0497 µM) | 101 | 32 (≈ 26.5 µM) | – | Cmax [4]: 2700 ng/mL; half-life [5]: 2.9 h; Drug uptake [7]: Active; Tmax [8]: 4.98 min; AUC(0-inf) [12]: 8200 ng·h/mL
3 | COCCC(=O)N1C2=C3NC(=O)/C(C)=C\C=C\[C@H](C)[C@H](O)[C@@H](C)[C@@H](O)[C@@H](C)[C@H](OC(C)=O)[C@H](C)[C@@H](OC)/C=C/O[C@@]4(C)Oc5c(C)c(O)c(c(c5C4=O)C2NC12CCN(CC(C)C)CC2)C3=O (stereo partly specified) | – | 2 | – | – | – | – | – | – | –
4 | COCCOC(=O)N1C2=C3NC(=O)/C(C)=C\C=C\[C@H](C)[C@H](O)[C@@H](C)[C@@H](O)[C@@H](C)[C@H](OC(C)=O)[C@H](C)[C@@H](OC)/C=C/O[C@@]4(C)Oc5c(C)c(O)c(c(c5C4=O)C2NC12CCN(CC(C)C)CC2)C3=O (stereo partly specified) | 0.06 (≈ 0.0631 µM) | 86 | – | – | – | – | – | – | –
5 | CO[C@H]1/C=C/O[C@@]2(C)Oc3c(C)c(O)c4c(c3C2=O)C2NC3(CCN(CC(C)C)CC3)NC2=C(NC(=O)/C(C)=C\C=C\[C@H](C)[C@H](OC(=O)CN(C)C(=O)CNC(=O)[C@@H](N)CCCCN)[C@@H](C)[C@@H](O)[C@@H](C)[C@H](OC(C)=O)[C@@H]1C)C4=O (stereo partly specified) | – | – | 0.001 (≈ 0.000905 µM) | > 50 | 0.06 (≈ 0.0543 µM) | 99 | 16 (≈ 14.5 µM) | 34.4 (≈ 31100 µM) | Drug uptake [13]: Active; Cmax [14]: 300 ng/mL; half-life [16]: 10.7 h; Tmax [17]: 4.98 min; AUC(0-inf) [18]: 1000 ng·h/mL
6 | CO[C@H]1/C=C/O[C@@]2(C)Oc3c(C)c(O)c4c(c3C2=O)C2NC3(CCN(CC(C)C)CC3)NC2=C(NC(=O)/C(C)=C\C=C\[C@H](C)[C@H](OC(=O)CN(C)C(=O)COC(=O)CN(C)C)[C@@H](C)[C@@H](O)[C@@H](C)[C@H](OC(C)=O)[C@@H]1C)C4=O (stereo partly specified) | – | – | 0.001 (≈ 0.000941 µM) | 0.7 (≈ 658 µM) | 0.06 (≈ 0.0564 µM) | 101 | 1 (≈ 0.941 µM) | 12.2 (≈ 11500 µM) | Drug uptake [13]: Active; Cmax [14]: 1100 ng/mL; half-life [16]: 3 h; Tmax [17]: 4.98 min; AUC(0-inf) [18]: 6700 ng·h/mL
7 | CO[C@H]1/C=C/O[C@@]2(C)Oc3c(C)c(O)c4c(c3C2=O)C2=NC3(CCN(CC(C)C)CC3)NC2=C(NC(=O)/C(C)=C\C=C\[C@H](C)[C@H](O)[C@@H](C)[C@@H](O)[C@@H](C)[C@H](OC(C)=O)[C@@H]1C)C4=O [RIFABUTIN] | 0.002 (≈ 0.00236 µM) | – | 0.00025 (≈ 0.000295 µM) | 0.2 (≈ 236 µM) | 0.03 (≈ 0.0354 µM) | – | 0.016 (≈ 0.0189 µM) | 17.7 (≈ 20900 µM) | Cmax [19]: 2200 ng/mL; AUC(0-inf) [20]: 6600 ng·h/mL; half-life [21]: 3.4 h
